The subject of the first assay is Sitophilus zeamais. Description: Insecticidal activity against Sitophilus zeamais assessed as mortality at 50 ug applied on thoracic tergite at 25 +/- 0.5 degC and 75 +/- 5 % RH without food for 12 hr. Type of assay: functional. Put shortly: (§1)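 Topical contact assay. Dose was expressed per mg of insect body weight: 5 μg/mg for P. americana, 10 µg/mg for A. monuste orseis, and 50 μg/mg for A. obtectus and S. zeamais. The acetone control received solvent only. Insects were held in Petri dishes in an incubator with a 12 h photoperiod. Dead and motionless insects were both counted as dead. Mean percent mortality was compared by Tukey test at the 0.05 level.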
What is called mortality is the percentage killed. With `CCOc1ccc(C=C[C@H]2[C@H](C(=O)OC)C2(C)C)cc1`, the mortality came to 97.5%.

Take `COC(=O)[C@H]1[C@H](C=Cc2c(F)c(F)c(F)c(F)c2F)C1(C)C`: the mortality amounted to 97.5%.

Regarding `COC(=O)[C@H]1[C@H](C=Cc2cccc(OC)c2)C1(C)C`, the mortality stood at 92.5%.

With `COC(=O)[C@H]1[C@H](C=Cc2ccccc2OC)C1(C)C`, the mortality is on record as 95%.

`COC(=O)[C@@H]1[C@@H](C=O)C1(C)C`: the mortality is listed as 42.5%.

Regarding `COC(=O)[C@H]1[C@H](C=O)C1(C)C`, the mortality was 45%.

Regarding `CC1(C)C2COC(=O)C21` (stereo not given), the mortality is 85%.

`COC(=O)[C@H]1[C@H](C=Cc2ccccc2Cl)C1(C)C` (mixture of isomers): the mortality stood at 82.5%.

For `CC1(C)C(C=C(Cl)Cl)C1C(=O)OCc1cccc(Oc2ccccc2)c1` (stereo not given) [PERMETHRIN], the mortality was 85.5%.

Another assay has as its system Ascia monuste. Description: Insecticidal activity against Ascia monuste orseis assessed as mortality at 10 ug applied on thoracic tergite at 25 +/- 0.5 degC and 75 +/- 5 % RH with food for 12 hr. Type of assay: functional. Put shortly: as §1
For `CCOc1ccc(C=C[C@H]2[C@H](C(=O)OC)C2(C)C)cc1`, the mortality was 75%.

With `COC(=O)[C@H]1[C@H](C=Cc2c(F)c(F)c(F)c(F)c2F)C1(C)C`, the mortality turned out to be 100%.

Consider `COC(=O)[C@H]1[C@H](C=Cc2cccc(OC)c2)C1(C)C`, for which the mortality was 75%.

Regarding `COC(=O)[C@H]1[C@H](C=Cc2ccccc2OC)C1(C)C`, the mortality stood at 62.5%.

`COC(=O)[C@@H]1[C@@H](C=O)C1(C)C`: the mortality stood at 50%.

`COC(=O)[C@H]1[C@H](C=O)C1(C)C`: the mortality is 27.5%.

With `CC1(C)C2COC(=O)C21` (stereo not given), the mortality was determined as 100%.

`COC(=O)[C@H]1[C@H](C=Cc2ccccc2Cl)C1(C)C` (mixture of isomers): the mortality worked out at 100%.

Consider `CC1(C)C(C=C(Cl)Cl)C1C(=O)OCc1cccc(Oc2ccccc2)c1` (stereo not given) [PERMETHRIN], for which the mortality amounted to 100%.

The subject of a further assay is Acanthoscelides obtectus. The experiment in a line: Insecticidal activity against Acanthoscelides obtectus assessed as mortality at 50 ug applied on thoracic tergite at 25 +/- 0.5 degC and 75 +/- 5 % RH without food for 12 hr. Type of assay: functional. Put shortly: as §1
For the molecule `CCOc1ccc(C=C[C@H]2[C@H](C(=O)OC)C2(C)C)cc1`, the mortality came to 97.5%.

As for `COC(=O)[C@H]1[C@H](C=Cc2c(F)c(F)c(F)c(F)c2F)C1(C)C`, the mortality amounted to 100%.

In the case of `COC(=O)[C@H]1[C@H](C=Cc2cccc(OC)c2)C1(C)C`, the mortality amounted to 82.5%.

As to `COC(=O)[C@H]1[C@H](C=Cc2ccccc2OC)C1(C)C`, the mortality came to 87.5%.

On to `COC(=O)[C@@H]1[C@@H](C=O)C1(C)C`, for which the mortality is given as 90%.

In the case of `COC(=O)[C@H]1[C@H](C=O)C1(C)C`, the mortality turned out to be 100%.

As for `CC1(C)C2COC(=O)C21` (stereo not given), the mortality stood at 100%.

With `COC(=O)[C@H]1[C@H](C=Cc2ccccc2Cl)C1(C)C` (mixture of isomers), the mortality amounted to 97.5%.

As to `CC1(C)C(C=C(Cl)Cl)C1C(=O)OCc1cccc(Oc2ccccc2)c1` (stereo not given) [PERMETHRIN], the mortality turned out to be 100%.

The subject of the next assay is Periplaneta americana. Description: Insecticidal activity against second-instar nymph Periplaneta americana (American cockroach) assessed as mortality at 5 ug applied on thoracic tergite at 25 +/- 0.5 degC and 75 +/- 5 % RH with food for 24 hr. Type of assay: functional. Put shortly:
as §1
On to `COC(=O)[C@H]1[C@H](C=Cc2c(F)c(F)c(F)c(F)c2F)C1(C)C`, for which the mortality is on record as 100%.

For the molecule `COC(=O)[C@H]1[C@H](C=Cc2ccccc2OC)C1(C)C`, the mortality came to 100%.

As to `COC(=O)[C@@H]1[C@@H](C=O)C1(C)C`, the mortality turned out to be 71%.

`COC(=O)[C@H]1[C@H](C=O)C1(C)C`: the mortality amounted to 96%.

As for `CC1(C)C2COC(=O)C21` (stereo not given), the mortality is on record as 100%.

Consider `COC(=O)[C@H]1[C@H](C=Cc2ccccc2Cl)C1(C)C` (mixture of isomers), for which the mortality was 67%.

On to `CC1(C)C(C=C(Cl)Cl)C1C(=O)OCc1cccc(Oc2ccccc2)c1` (stereo not given) [PERMETHRIN], for which the mortality is 97.5%.

Another assay deals with Ascia monuste. The experiment in a line: Insecticidal activity against Ascia monuste orseis assessed as mortality at 10 ug applied on thoracic tergite at 25 +/- 0.5 degC and 75 +/- 5 % RH with food for 24 hr. The format is functional. Summed up:
as §1
For `CCOc1ccc(C=C[C@H]2[C@H](C(=O)OC)C2(C)C)cc1`, the mortality was determined as 92.5%.

On to `COC(=O)[C@H]1[C@H](C=Cc2c(F)c(F)c(F)c(F)c2F)C1(C)C`, for which the mortality was determined as 100%.

On to `COC(=O)[C@H]1[C@H](C=Cc2cccc(OC)c2)C1(C)C`, for which the mortality is 95%.

For `COC(=O)[C@H]1[C@H](C=Cc2ccccc2OC)C1(C)C`, the mortality is given as 95%.

With `COC(=O)[C@@H]1[C@@H](C=O)C1(C)C`, the mortality is 67.5%.

Turning to `COC(=O)[C@H]1[C@H](C=O)C1(C)C`, the mortality came out at 47.5%.

Take `CC1(C)C2COC(=O)C21` (stereo not given): the mortality came to 100%.

Consider `COC(=O)[C@H]1[C@H](C=Cc2ccccc2Cl)C1(C)C` (mixture of isomers), for which the mortality was 100%.

In the case of `CC1(C)C(C=C(Cl)Cl)C1C(=O)OCc1cccc(Oc2ccccc2)c1` (stereo not given) [PERMETHRIN], the mortality was 100%.

The next assay has as its system Sitophilus zeamais. The experiment in a line: Insecticidal activity against Sitophilus zeamais assessed as mortality at 50 ug applied on thoracic tergite at 25 +/- 0.5 degC and 75 +/- 5 % RH without food for 24 hr. The format is functional. Put shortly: as §1
Regarding `CCOc1ccc(C=C[C@H]2[C@H](C(=O)OC)C2(C)C)cc1`, the mortality is given as 100%.

For `COC(=O)[C@H]1[C@H](C=Cc2c(F)c(F)c(F)c(F)c2F)C1(C)C`, the mortality is recorded as 100%.

Turning to `COC(=O)[C@H]1[C@H](C=Cc2cccc(OC)c2)C1(C)C`, the mortality was 97.5%.

Regarding `COC(=O)[C@H]1[C@H](C=Cc2ccccc2OC)C1(C)C`, the mortality amounted to 95%.

For `COC(=O)[C@@H]1[C@@H](C=O)C1(C)C`, the mortality came out at 45%.

As to `COC(=O)[C@H]1[C@H](C=O)C1(C)C`, the mortality is reported as 47.5%.

On to `CC1(C)C2COC(=O)C21` (stereo not given), for which the mortality is reported as 90%.

As to `COC(=O)[C@H]1[C@H](C=Cc2ccccc2Cl)C1(C)C` (mixture of isomers), the mortality was found to be 90%.

Turning to `CC1(C)C(C=C(Cl)Cl)C1C(=O)OCc1cccc(Oc2ccccc2)c1` (stereo not given) [PERMETHRIN], the mortality amounted to 90%.

A further assay has as its system Acanthoscelides obtectus. The experiment in a line: Insecticidal activity against Acanthoscelides obtectus assessed as mortality at 50 ug applied on thoracic tergite at 25 +/- 0.5 degC and 75 +/- 5 % RH without food for 24 hr. Type of assay: functional. Put shortly:
as §1
In the case of `CCOc1ccc(C=C[C@H]2[C@H](C(=O)OC)C2(C)C)cc1`, the mortality was found to be 97.5%.

Consider `COC(=O)[C@H]1[C@H](C=Cc2c(F)c(F)c(F)c(F)c2F)C1(C)C`, for which the mortality is given as 100%.

As to `COC(=O)[C@H]1[C@H](C=Cc2cccc(OC)c2)C1(C)C`, the mortality is 92.5%.

As for `COC(=O)[C@H]1[C@H](C=Cc2ccccc2OC)C1(C)C`, the mortality is recorded as 95%.

On to `COC(=O)[C@@H]1[C@@H](C=O)C1(C)C`, for which the mortality turned out to be 97.5%.

As for `COC(=O)[C@H]1[C@H](C=O)C1(C)C`, the mortality is 100%.

With `CC1(C)C2COC(=O)C21` (stereo not given), the mortality turned out to be 100%.

For `COC(=O)[C@H]1[C@H](C=Cc2ccccc2Cl)C1(C)C` (mixture of isomers), the mortality was 97.5%.

With `CC1(C)C(C=C(Cl)Cl)C1C(=O)OCc1cccc(Oc2ccccc2)c1` (stereo not given) [PERMETHRIN], the mortality turned out to be 100%.

The subject of the next assay is Periplaneta americana. The experiment in a line: Insecticidal activity against second-instar nymph Periplaneta americana (American cockroach) assessed as mortality at 5 ug applied on thoracic tergite at 25 +/- 0.5 degC and 75 +/- 5 % RH with food for 12 hr. Type of assay: functional. Put shortly:
as §1
Regarding `CCOc1ccc(C=C[C@H]2[C@H](C(=O)OC)C2(C)C)cc1`, the mortality came to 75%.

On to `COC(=O)[C@H]1[C@H](C=Cc2c(F)c(F)c(F)c(F)c2F)C1(C)C`, for which the mortality is 100%.

On to `COC(=O)[C@H]1[C@H](C=Cc2cccc(OC)c2)C1(C)C`, for which the mortality is reported as 92%.

Consider `COC(=O)[C@H]1[C@H](C=Cc2ccccc2OC)C1(C)C`, for which the mortality is 100%.

In the case of `COC(=O)[C@@H]1[C@@H](C=O)C1(C)C`, the mortality came out at 67%.

As to `COC(=O)[C@H]1[C@H](C=O)C1(C)C`, the mortality was found to be 79.33%.

As to `CC1(C)C2COC(=O)C21` (stereo not given), the mortality worked out at 100%.

Take `COC(=O)[C@H]1[C@H](C=Cc2ccccc2Cl)C1(C)C` (mixture of isomers): the mortality amounted to 67%.

Regarding `CC1(C)C(C=C(Cl)Cl)C1C(=O)OCc1cccc(Oc2ccccc2)c1` (stereo not given) [PERMETHRIN], the mortality was determined as 87.5%.

Source of the values: ChEMBL document CHEMBL3044705, “Synthesis and insecticidal activity of an oxabicyclolactone and novel pyrethroids” (2012).
